The values below come from PubChem BioAssay.

Calls of active or inactive are those of the source.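 The calls were made as follows, unless noted: active = viability at or below 10% of carrier control in both of two separate runs; inconclusive = viability at or below 10% in only one of the two runs; inactive = the rest.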

Experiment [1] is described as follows: reduced viability of SK-BR-3 breast cancer cells – cell-based, 24 h, human, pilot screen (AID 572).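 Also: compound exposure lasted between 18 and 24 h rather than exactly 24 h; 100% = carrier-treated control wells.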 Particulars: SK-BR-3 viability, CellTiter-Glo luminescence, at 10 µM, stronger effect = lower value.
Experiment [2] can be described thus: HUVEC growth inhibition – cell-based, human, primary screen (AID 575;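 active = viability at or below 30% in both replicate assays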;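 also: 100% = median of untreated cell wells with 0.1% DMSO on each plate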). Particulars: HUVEC proliferation, CellTiter-Glo luminescence, 72 h; at 10 µM; stronger effect = lower value. The gist of the method: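 Material: primary human umbilical vein endothelial cells / Schedule: 72 h exposure, 37 °C, 5% CO2, 30 min RT equilibration / Signal: ATP-based CellTiter-Glo luminescent read / Read-out basis: percent of median DMSO-control luminescence / Control set: 32 DMSO-only cell-control wells (high), 32 MePR drug-control wells (low) per plate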
Background: Cellular ATP, detected with luciferase, serves as a proxy for viable cell number.

The nature of experiment [3]: H69AR cell proliferation blockers – human, duplicate replicates, primary screen (AID 580;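 active = viability at or under a set limit in both replicates, limit being median viability minus 3 SD, cut at about 48% in these data, passing the limit was not always enough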;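 also: 100% = mean luminescence of untreated wells and 0% = no signal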). The note with it: H69AR lung tumor cells viability, ATP luminescence, 72 h; at 10 µM; stronger effect = lower value.
Experiment [4] in a line: MRP1 drug-resistance reversers in H69AR cells – cell-based, doxorubicin co-treatment, pilot screen (AID 601;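 active = viability loss from added drug above about 55%, and viability with drug at most 40%, in both replicates, limit read from the data, passing the limit was not always enough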). Particulars: CellTiter-Glo, 72 h, at 10 µM; for differential viability (reversal): stronger effect = higher value.
The nature of experiment [5]: yeast transport mutant growth inhibition pilot in 384-well plates, post-Golgi transport modulator project (AID 636; in the data active = inhibition above about 31%). Particulars: absorbance 615 nm, about 18 h, stronger effect = higher value.
Experiment [6] is described as follows: growth suppression of yeast trafficking mutant, preliminary HTS, modulators of trafficking downstream of Golgi apparatus project, 1536-format plate, OD 615 nm (AID 637; in the data active = inhibition above about 30%). The note with it: yeast transport mutant growth, absorbance 615 nm, 18 h; stronger effect = higher value.
[7] abbreviates: H69AR cells + 2 uM doxorubicin, measured here: viability with 2 uM doxorubicin, stronger effect = lower value.
The mark [8] stands for this setting: H69AR cells, compound alone cytotoxicity.

By viability is commonly meant a read-out of living cells in per cent, often relative to untreated cells. One may read the inhibition as the relative decrease from the control value, in per cent. `Cc1cc(C(=O)Nc2nnc(C(F)(F)F)s2)no1`: the viability is 98% (inactive) in experiment [1]; 107% (inactive) in experiment [2]; 105% (inactive) in experiment [3]; 99.8% in experiment [4] (setting [7]); 105% in experiment [4] (setting [8]). Also, the differential viability (reversal) in experiment [4] (H69AR cells + 2 uM doxorubicin) was 5.13% (inactive). The inhibition was -7.4% (inactive) in experiment [5] and 0.32% (inactive) in experiment [6].
Consider `COc1ccccc1N1CCN(C(=O)CN(Cc2ccc(Cl)cc2)S(C)(=O)=O)CC1`, for which the viability in experiment [1] was 91% (inactive); in experiment [2], 88.7% (inactive); in experiment [3], 99.8% (inactive); in experiment [4] (setting [7]), 95.7%; in experiment [4] (setting [8]), 99.8%. Further, in experiment [4] (H69AR cells + 2 uM doxorubicin), the differential viability (reversal) is 4.09% (inactive). Besides, the inhibition in experiment [5] is -5.45% (inactive); in experiment [6], -0.49% (inactive).
Turning to `COc1ccc(-c2nnc(SCC(=O)Nc3sc4c(c3C#N)CCC4)n2CC2CCCO2)cc1` (configuration not stated), the viability is 89% (inactive) in experiment [1]; 97% (inactive) in experiment [2]; 93.8% (inactive) in experiment [3]; 74.4% in experiment [4] (setting [7]); 93.8% in experiment [4] (setting [8]). In addition, the differential viability (reversal) in experiment [4] (H69AR cells + 2 uM doxorubicin) is 19.5% (inactive). Besides, the inhibition in experiment [5] is 2.43% (inactive); in experiment [6] it was -1.43% (inactive).
With `Cc1oc(-c2ccc(Cl)cc2)cc1-c1nn2c(-c3ccoc3C)nnc2s1`, the viability in experiment [1] was 86% (inactive); in experiment [2] it was 75.3% (inactive); in experiment [3] it was 83.7% (inactive); in experiment [4] (setting [7]) it was 95.7%; in experiment [4] (setting [8]), 83.7%. In addition, in experiment [4] (H69AR cells + 2 uM doxorubicin), the differential viability (reversal) is -12% (inactive). Also, the inhibition in experiment [5] is 18.9% (inactive); in experiment [6] it was 3.06% (inactive).
On to `CCCC(=O)Nc1cc(-c2nnc(OC)c3ccccc23)ccc1N1CCOCC1`, for which the viability in experiment [1] is 109% (inactive); in experiment [2], 84.6% (inactive); in experiment [3] it was 94.5% (inactive); in experiment [4] (setting [7]) it was 102%; in experiment [4] (setting [8]), 94.5%. In addition, the differential viability (reversal) in experiment [4] (H69AR cells + 2 uM doxorubicin) is -7.97% (inactive). The figures for the inhibition in experiment [5] and in experiment [6] were 0.96% (inactive) and 3.71% (inactive), respectively.
With `CCOC(=O)c1c(-c2ccc(C)o2)csc1NC(=O)CN1CCN(CC)CC1`, the viability in experiment [1] was 87% (inactive); in experiment [2], 88.6% (inactive); in experiment [3], 80.2% (inactive); in experiment [4] (setting [7]), 86.7%; in experiment [4] (setting [8]), 80.2%. In experiment [4] (H69AR cells + 2 uM doxorubicin), the differential viability (reversal) was -6.44% (inactive). Besides, the inhibition in experiment [5] is -7.53% (inactive); in experiment [6], 4.18% (inactive).
`Nc1nnc(SCc2cc3c(cc2Cl)OCO3)s1`: the viability was 118% (inactive) in experiment [1]; 94.4% (inactive) in experiment [2]; 99.7% (inactive) in experiment [3]; 85.2% in experiment [4] (setting [7]); 99.7% in experiment [4] (setting [8]). The differential viability (reversal) in experiment [4] (H69AR cells + 2 uM doxorubicin) was 14.4% (inactive). The inhibition in experiment [5] was -2.47% (inactive); in experiment [6], -1.13% (inactive).
For `O=S(=O)(c1ccc2c(c1)OCCO2)N1CCC(n2nnc3cc(F)ccc32)CC1`, the viability in experiment [1] is 91% (inactive); in experiment [2], 74.8% (inactive); in experiment [3], 84.2% (inactive); in experiment [4] (setting [7]) it was 90.1%; in experiment [4] (setting [8]), 84.2%. Further, the differential viability (reversal) in experiment [4] (H69AR cells + 2 uM doxorubicin) is -5.86% (inactive). Besides, the figures for the inhibition in experiment [5] and in experiment [6] were -9.04% (inactive) and -1.77% (inactive), respectively.
As to `CC(=O)C1=C(O)C(=O)N(C2CCCCC2)C1c1ccccc1` (configuration not stated), the viability was 107% (inactive) in experiment [1]; 98.6% (inactive) in experiment [2]; 97.3% (inactive) in experiment [3]; 86.4% in experiment [4] (setting [7]); 97.3% in experiment [4] (setting [8]). Also, the differential viability (reversal) in experiment [4] (H69AR cells + 2 uM doxorubicin) is 10.9% (inactive). Moreover, the results for the inhibition in experiment [5] and in experiment [6] were -8.08% (inactive) and 5.32% (inactive), respectively.
As for `CCCc1cc(=O)[nH]c(Nc2ccc(OC)c(Cl)c2)n1`, the viability in experiment [1] was 115% (inactive); in experiment [2], 76.1% (inactive); in experiment [3], 70.6% (inactive); in experiment [4] (setting [7]), 78.2%; in experiment [4] (setting [8]), 70.6%. In addition, the differential viability (reversal) in experiment [4] (H69AR cells + 2 uM doxorubicin) is -7.59% (inactive). Moreover, the inhibition in experiment [5] was -3.51% (inactive); in experiment [6], 4.43% (inactive).
Take `C=CCOc1ccc(C2/C(=C(\O)c3c(C)[nH]c(C(=O)OC)c3C)C(=O)C(=O)N2CCN(C)C)cc1` (configuration not stated): the viability in experiment [1] was 95% (inactive); in experiment [2], 82.7% (inactive); in experiment [3] it was 90.2% (inactive); in experiment [4] (setting [7]) it was 95.9%; in experiment [4] (setting [8]) it was 90.2%. Besides, the differential viability (reversal) in experiment [4] (H69AR cells + 2 uM doxorubicin) is -5.67% (inactive). Also, the values for the inhibition in experiment [5] and in experiment [6] were 0.52% (inactive) and 11.5% (inactive), respectively.
In the case of `COCCNC(=S)c1ccc(OC)cc1`, the viability in experiment [1] was 118% (inactive); in experiment [2], 112% (inactive); in experiment [3], 86% (inactive); in experiment [4] (setting [7]) it was 77.1%; in experiment [4] (setting [8]) it was 86%. Besides, the differential viability (reversal) in experiment [4] (H69AR cells + 2 uM doxorubicin) was 8.94% (inactive). Moreover, the values for the inhibition in experiment [5] and in experiment [6] were -8.27% (inactive) and 5.27% (inactive), respectively.
On to `COC(=O)CN(Cc1ccco1)S(=O)(=O)c1ccccc1`, for which the viability in experiment [1] is 98% (inactive); in experiment [2] it was 102% (inactive); in experiment [3] it was 77.6% (inactive); in experiment [4] (setting [7]), 80.9%; in experiment [4] (setting [8]), 77.6%. Besides, the differential viability (reversal) in experiment [4] (H69AR cells + 2 uM doxorubicin) was -3.33% (inactive). Moreover, the inhibition in experiment [5] is -2.67% (inactive); in experiment [6], -0.91% (inactive).
Consider `Cc1nn(-c2nc3ccccc3[nH]2)c(N)c1-c1ccccc1`, for which the viability in experiment [1] was 97% (inactive); in experiment [2] it was 62.5% (inactive); in experiment [3] it was 41.3% (active); in experiment [4] (setting [7]) it was 68.9%; in experiment [4] (setting [8]) it was 41.3%. Also, the differential viability (reversal) in experiment [4] (H69AR cells + 2 uM doxorubicin) is -27.6% (inactive). Also, the inhibition in experiment [5] is 11.6% (inactive); in experiment [6] it was 2.7% (inactive).
For the compound `CCOc1ccccc1-c1nc(-c2ccc(C)nc2OC)no1`, the viability in experiment [1] is 123% (inactive); in experiment [2], 95.9% (inactive); in experiment [3], 81.9% (inactive); in experiment [4] (setting [7]), 82.2%; in experiment [4] (setting [8]) it was 81.9%. Besides, the differential viability (reversal) in experiment [4] (H69AR cells + 2 uM doxorubicin) is -0.315% (inactive). Further, the inhibition was -0.78% (inactive) in experiment [5] and 5.74% (inactive) in experiment [6].
Regarding `CC(=O)Nc1ccccc1O`, the viability was 111% (inactive) in experiment [1]; 102% (inactive) in experiment [2]; 96.1% (inactive) in experiment [3]; 95.7% in experiment [4] (setting [7]); 96.1% in experiment [4] (setting [8]). The differential viability (reversal) in experiment [4] (H69AR cells + 2 uM doxorubicin) is 0.37% (inactive). For the same compound, the results for the inhibition in experiment [5] and in experiment [6] were -0.13% (inactive) and 4.5% (inactive), respectively.
For `Cc1c(C(=O)N2CCN(c3ccccc3)CC2)sc2ncnc(N3CCN(c4ccccc4)CC3)c12`, the viability was 88% (inactive) in experiment [1]; 82.5% (inactive) in experiment [2]; 93% (inactive) in experiment [3]; 97.2% in experiment [4] (setting [7]); 93% in experiment [4] (setting [8]). Further, in experiment [4] (H69AR cells + 2 uM doxorubicin), the differential viability (reversal) was -4.17% (inactive). For the same compound, the inhibition in experiment [5] is 0.13% (inactive); in experiment [6], -4.59% (inactive).
As for `O=C(CN(CC1CCCO1)S(=O)(=O)c1ccc(S(=O)(=O)NC2CC2)cc1)Nc1ccccc1` (configuration not stated), the viability in experiment [1] was 109% (inactive); in experiment [2], 96.9% (inactive); in experiment [3] it was 95.3% (inactive); in experiment [4] (setting [7]) it was 96.8%; in experiment [4] (setting [8]) it was 95.3%. In experiment [4] (H69AR cells + 2 uM doxorubicin), the differential viability (reversal) was -1.47% (inactive). For the same compound, the inhibition in experiment [5] was -2% (inactive); in experiment [6], -9.27% (inactive).
In the case of `COc1ccccc1OCCOCCn1cnc2ccccc2c1=O`, the viability was 87% (inactive) in experiment [1]; 93.8% (inactive) in experiment [2]; 87.7% (inactive) in experiment [3]; 91.1% in experiment [4] (setting [7]); 87.7% in experiment [4] (setting [8]). For the same compound, the differential viability (reversal) in experiment [4] (H69AR cells + 2 uM doxorubicin) is -3.44% (inactive). Besides, the inhibition in experiment [5] was -5.75% (inactive); in experiment [6] it was 0.97% (inactive).
